Results filed as inconclusive are left out.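 The calls were made as follows, unless noted: active = viability at or below 27.92% in each of two runs, the all-compound median minus 4 SD; inconclusive = no clear call, values can overlap the other calls; inactive = the rest.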
Columns and labels:
[1] = S. cerevisiae growth inhibition in permissive medium (OD615), pilot counter-assay for S. cerevisiae lifespan shortening project, permissive growth control (AID 705;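 active = growth inhibition above 25% in both replicates, a cutoff set 3 SD above the mean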); settings: OD615, 24 h, at 10 µM, stronger effect = higher value
In short: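 System: S. cerevisiae with engineered DeaD lifespan system / Measured by: absorbance (optical density) at 615 nm / Read-out: reduction in yeast growth (OD615) / Times: 4 h cell pre-growth, 24 h exposure at 30 °C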

[2] = S. cerevisiae growth inhibition in restrictive medium, OD615, pilot screen, restrictive growth control, yeast lifespan reduction project (AID 706;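 active = growth inhibition above a set limit, 3 SD over mean compound inhibition, in both replicates, cut at about 43% in these data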;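 also: modified DeaD lifespan yeast strain shifted to restrictive glucose medium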); settings: OD615, 48 h, at 10 µM, stronger effect = higher value
In short: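 System: Engineered S. cerevisiae DeaD strain | Buffer or medium: Glucose-based CSMM-D restrictive medium | Schedule: 4 h pre-incubation, 48 h exposure at 30 °C | Technique: Optical density at 615 nm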

[3] = doxorubicin toxicity protection in MRP-1 cells – H69AR cells, CellTiter-Glo, duplicate, MRP-1 activator project, pilot screen (AID 807;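 active = viability increase at or above a cutoff of the median across tested compounds plus 3 SD, cut at about 8.5% in these data, passing the limit was not always enough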;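 also: compound pretreatment 18-22 h then 72 h combined with doxorubicin; 0% = doxorubicin alone and 100% = vehicle without doxorubicin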); settings: H69AR viability with doxorubicin, CellTiter-Glo luminescence; at 10 µM; stronger effect = higher value
[4] = viability of HCT116 without oncogenic beta-catenin – human colon tumor cells, pilot screen (AID 823;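 active = cell viability at or below a set limit in both duplicate runs, the limit being the all-compound median minus 4 SD, cut at about 23% in these data, passing the limit was not always enough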;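 also: 0% = wells killed by 20 µM Hyamine and 100% = untreated DMSO cell wells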); settings: HCT116 beta-catenin knockout viability, CellTiter-Glo, 60 h; at 10 µM; stronger effect = lower value
[5] = viability of PTEN-null HCT116 cells – cell-based, HCT116 clonal line, CellTiter-Glo, pilot screen (AID 824); settings: HCT116 PTEN-deleted viability, 60 h, at 10 µM, stronger effect = lower value;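 also: 0% = 20 µM Hyamine control and 100% = vehicle cell control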
[6] = RAM pathway blockade in budding yeast – dse1pr::URA3 reporter, 5-FOA selection, pilot screen (AID 869;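 active = inhibition over a set limit, the all-compound mean plus 3 SD, in both replicate runs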;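 also: 0% = DMSO wells with no growth and 100% = 10 µM 1-NA-PP1 with full growth; RAM network block rescues cells from 5-FOA so hits raise OD615 growth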); settings: S. cerevisiae dse1pr::URA3 5-FOA growth, OD615, 2 d; at 10 µM; stronger effect = higher value; strain carries analog-sensitive mutant Cbk1 kinase
[7] = RAM signaling pathway blockade in yeast – S. cerevisiae, Pdr1DBD-CYC8 efflux-inhibited sensitized strain, primary screen (AID 1298;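 active = RAM network inhibition above 8.4% in each of two replicates, 3 SD over the compound average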;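 also: 0% = DMSO untreated cells without growth and 100% = 10 µM 1-NA-PP1 full growth; higher means more yeast growth rescued from 5-FOA killing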); settings: S. cerevisiae cbk1-as DSE1-URA3 strain, 5-FOA growth OD615, 2 d; at 50 µM; stronger effect = higher value

CC(=O)Nc1ccc(NC(=O)C2CC(=O)N(c3cccc(C)c3C)C2)cc1 (stereo not drawn)
inactive: growth inhibition [1] -21.2% | growth inhibition [2] -8.03% | viability increase [3] -1.32% | viability [4] 93.8% | viability [5] 91.2% | inhibition [6] 0.435% | RAM network inhibition [7] 2.95%

Cc1c(C(=O)NCc2cccnc2)oc2ccc(S(=O)(=O)N3CC(C)CC(C)C3)cc12 (stereo not drawn)
inactive: growth inhibition [1] -3.33% | growth inhibition [2] 16.4% | viability increase [3] -4.52% | viability [4] 93% | viability [5] 87.1% | inhibition [6] 1.87% | RAM network inhibition [7] 2.77%

Cc1ccc(-c2csc(N3CCC(C(N)=O)(N4CCCCC4)CC3)n2)cc1
inactive: growth inhibition [1] 6.21% | growth inhibition [2] -8.75% | viability increase [3] -1.76% | viability [4] 75.5% | viability [5] 75% | inhibition [6] -0.445% | RAM network inhibition [7] 2.58%

CSC1=NCCN1C(=O)COc1ccc2ccccc2c1
inactive: growth inhibition [1] -2.13% | growth inhibition [2] -6.38% | viability increase [3] 0.69% | viability [4] 98.9% | viability [5] 101% | inhibition [6] 2.77% | RAM network inhibition [7] -0.94%

COC(=O)c1cc2c(s1)-c1ccccc1OC2
inactive: growth inhibition [1] -11.1% | growth inhibition [2] 4.14% | viability increase [3] -4.57% | viability [4] 101% | viability [5] 95.7% | inhibition [6] 1.39% | RAM network inhibition [7] 3.14%

CCN1CCN(C(=O)Nc2ccc(Cc3ccc(NC(=O)N4CCN(CC)CC4)cc3)cc2)CC1
inactive: growth inhibition [1] -9.89% | growth inhibition [2] -9.14% | viability increase [3] -2.42% | viability [4] 78.3% | viability [5] 86.7% | inhibition [6] 1.72% | RAM network inhibition [7] 2.65%

CCOC(=O)c1sc2nc3n(c(=O)c2c1C)CCCCC3
inactive: growth inhibition [1] -4.76% | growth inhibition [2] 5.75% | viability increase [3] 6.25% | viability [4] 87.5% | viability [5] 103% | inhibition [6] 0.475% | RAM network inhibition [7] 4.46%

COc1ccc(C2C(C(=O)NCCN(C)C)c3cc(OC)c(OC)cc3C(=O)N2C)cc1OC (stereo not drawn)
inactive: growth inhibition [1] -3.47% | growth inhibition [2] -1.52% | viability increase [3] -1.38% | viability [4] 101% | viability [5] 104% | inhibition [6] 1.56% | RAM network inhibition [7] 3.25%

CCSc1nnc(Cc2cc(=O)[nH]c(=O)[nH]2)n1-c1ccc(Cl)cc1
inactive: growth inhibition [1] -15.2% | growth inhibition [2] -10% | viability increase [3] -0.84% | viability [4] 104% | viability [5] 102% | inhibition [6] 1.5% | RAM network inhibition [7] -0.99%

Cc1cc(C(=O)CN2CC(C)OC(C)C2)c(C)n1-c1ccccc1 (stereo not drawn)
inactive: growth inhibition [1] 0.61% | growth inhibition [2] -5.6% | viability increase [3] -1.04% | viability [4] 97.6% | viability [5] 99.6% | inhibition [6] 1.83% | RAM network inhibition [7] 7.04%

COc1ccc(-n2c(Cc3cc(=O)[nH]c(=O)[nH]3)nnc2SCC(=O)N2CCCC2)cc1
inactive: growth inhibition [1] -4.92% | growth inhibition [2] -0.375% | viability increase [3] 0.36% | viability [4] 101% | viability [5] 97.9% | inhibition [6] 0.805% | RAM network inhibition [7] 0.42%

Cc1cccc(OCC(=O)NCc2ccncc2)c1C
inactive: growth inhibition [1] -7.54% | growth inhibition [2] -7.64% | viability increase [3] -1.63% | viability [4] 99.4% | viability [5] 104% | inhibition [6] 0.525% | RAM network inhibition [7] 4.22%

COc1cc(C2C3=C(CC(C)(C)CC3=O)N(C)C(=O)N2C)cc(OC)c1OC (stereo not drawn)
inactive: growth inhibition [1] -7.27% | growth inhibition [2] -16.8% | viability increase [3] -0.06% | viability [4] 104% | viability [5] 103% | inhibition [6] 0.385% | RAM network inhibition [7] -0.15%

c1ccc2c(c1)CCN(CCCNc1nc3ccccc3n3cnnc13)C2
inactive: growth inhibition [1] -9.84% | growth inhibition [2] -12.9% | viability increase [3] -4.17% | viability [4] 91.3% | viability [5] 97.1% | inhibition [6] 1.18% | RAM network inhibition [7] -1.09%

O=C(NC1CCCCCCC1)C1CCC(CNc2c(N3CCCC3)c(=O)c2=O)CC1 (stereo not drawn)
inactive: growth inhibition [1] -6.82% | growth inhibition [2] 0.64% | viability increase [3] 0.87% | viability [4] 91.6% | viability [5] 96% | inhibition [6] 0.85% | RAM network inhibition [7] 4.83%

c1ccc2[nH]c(SCCN3CCOCC3)nc2c1
inactive: growth inhibition [1] -2.45% | growth inhibition [2] 8.19% | viability increase [3] -1.11% | viability [4] 98.9% | viability [5] 104% | inhibition [6] -0.025% | RAM network inhibition [7] 1.35%

COC(=O)c1cn(NC(=O)CC2CCCCC2)c(=O)c2ccccc12
inactive: growth inhibition [1] 7.57% | growth inhibition [2] 1.75% | viability increase [3] 0.01% | viability [4] 94% | viability [5] 91.7% | inhibition [6] 0.24% | RAM network inhibition [7] 2.22%

COCC(=O)Nc1ccc(C(N)=O)cc1
inactive: growth inhibition [1] -13.6% | growth inhibition [2] -6.43% | viability increase [3] -0.44% | viability [4] 96.5% | viability [5] 95.3% | inhibition [6] 1.91% | RAM network inhibition [7] 7.41%

COc1ccc(O)c(-c2[nH]ncc2C(=O)c2ccccc2C)c1
inactive: growth inhibition [1] -7.88% | growth inhibition [2] -5.12% | viability increase [3] -0.59% | viability [4] 100% | viability [5] 98.5% | inhibition [6] -0.045% | RAM network inhibition [7] -0.67%

C=C1CC2C=C(NC(C)=O)CC(C1)C2 (stereo not drawn)
inactive: growth inhibition [1] -18.7% | growth inhibition [2] -12.7% | viability increase [3] -0.27% | viability [4] 98.6% | viability [5] 95.6% | inhibition [6] 1.1% | RAM network inhibition [7] 4.47%

Cc1ccc(NC(=O)C2CCCN(S(=O)(=O)c3ccc4c(c3)oc(=O)n4C)C2)nc1 (stereo not drawn)
inactive: growth inhibition [1] -7.92% | growth inhibition [2] -2.67% | viability increase [3] -0.05% | viability [4] 101% | viability [5] 101% | inhibition [6] 1.09% | RAM network inhibition [7] -2.07%

CCC(CO)Nc1ncnc2c1cnn2-c1ccc(OC)cc1 (stereo not drawn)
inactive: growth inhibition [1] -7.48% | growth inhibition [2] -7.47% | viability increase [3] 0.37% | viability [4] 104% | viability [5] 101% | inhibition [6] 2.01% | RAM network inhibition [7] -1.98%

COc1ccc(NC(C)=O)cc1NC(=O)CSc1nnc(-c2ccncc2)n1C
inactive: growth inhibition [1] -5.57% | growth inhibition [2] -7.07% | viability increase [3] -1.99% | viability [4] 96.6% | viability [5] 106% | inhibition [6] 0.24% | RAM network inhibition [7] 0.2%

CC1CCc2nn(CC(=O)NC3CCCC(C)C3C)cc2C1 (stereo not drawn)
inactive: growth inhibition [1] -6.6% | growth inhibition [2] -6.19% | viability increase [3] 1.67% | viability [4] 97.5% | viability [5] 85.3% | inhibition [6] -0.3% | RAM network inhibition [7] 1.94%

Reference: PubChem BioAssay
